Furin inh: inhibitors of human furin. P09958. purified furin, fluorogenic substrate cleavage. inhibition, % at 20 µM or 30 µM. 0.061% of 220,000 active; in the data active = inhibition above about 25%
Thrombin inh: blocks human thrombin protease activity. P00734. 0.26% of 220,000 active. alpha-thrombin, Boc-VPR-AMC fluorogenic substrate cleavage. AID 1046. inhibition, % at 5 µM;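 active = inhibition at or above 40%; inactive = inhibition below 40%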;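 note: 0% = enzyme with no compound and 100% = wells without enzyme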
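Material: human alpha-thrombin protein; Also added: Boc-VPR-AMC substrate, 15 µM final; Timing: enzyme reaction carried out at room temperature; Signal: fluorescence, ex 355 nm, em 460 nm; Measure: % inhibition of thrombin; Controls: enzyme without compound as high, wells lacking enzyme as low.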
FXIIa inh: factor XIIa (human) inhibition; 0.3% of 220,000 active; AID 800; inhibition, % at 5 µM; purified FXIIa, Boc-QGR-AMC fluorogenic substrate, 2 h; P00748; in the data active = inhibition above about 40%;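 note: 0% = enzyme with no compound and 100% = blank without enzyme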
Target sequence (P00748 20-372 limits assumed): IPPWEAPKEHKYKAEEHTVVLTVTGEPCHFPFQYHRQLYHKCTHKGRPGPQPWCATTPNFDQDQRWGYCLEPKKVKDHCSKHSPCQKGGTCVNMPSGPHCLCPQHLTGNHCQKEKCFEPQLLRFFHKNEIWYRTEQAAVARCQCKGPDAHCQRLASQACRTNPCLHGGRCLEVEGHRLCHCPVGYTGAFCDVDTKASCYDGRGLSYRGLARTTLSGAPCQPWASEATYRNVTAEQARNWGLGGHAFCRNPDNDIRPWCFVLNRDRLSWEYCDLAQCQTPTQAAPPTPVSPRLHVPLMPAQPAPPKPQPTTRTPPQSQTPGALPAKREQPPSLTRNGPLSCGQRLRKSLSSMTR
Target sequence (P00748 373-615 limits assumed): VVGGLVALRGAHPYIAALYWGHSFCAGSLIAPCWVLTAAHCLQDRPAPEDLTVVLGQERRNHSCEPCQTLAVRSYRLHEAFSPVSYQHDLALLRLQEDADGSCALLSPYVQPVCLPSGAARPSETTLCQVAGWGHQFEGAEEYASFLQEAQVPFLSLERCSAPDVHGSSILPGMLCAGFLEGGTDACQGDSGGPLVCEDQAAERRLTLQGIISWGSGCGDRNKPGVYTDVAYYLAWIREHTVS
PERK inhibitor: inhibitors of human PERK kinase; 0.17% of 220,000 active; Q9NZJ5; AID 1416; inhibition, % at 5.6 µM; CHO PERK-DD fusion, SEAP luminescence translation reporter;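 active = inhibition above the mean inhibition of all tested compounds plus 3 SD, set separately per screening campaign, cut at about 2.9% in these data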;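 note: PERK kinase domain activated by AP20187 dimerizer at 100 nM; 0% = DMSO with dimerizer and 100% = rapamycin at 8.4 µM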
hK5 inh: inhibitors of human kallikrein 5; Q9Y337; recombinant hK5, fluorogenic AMC substrate cleavage; inhibition, % at 5 µM; 0.59% of 210,000 active;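 active = inhibition of 40% or more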;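 note: 0% = enzyme controls without compound and 100% = no-enzyme blanks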
FXIa inh 1536: inhibitors of human coagulation factor XIa; inhibition, % at 5 µM; P03951; AID 798; purified FXIa, Boc-Glu-Ala-Arg-AMC fluorogenic substrate; 0.14% of 220,000 active;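 active = inhibition of at least 40%; inactive = inhibition below 40%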;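 note: fluorescence of freed AMC excited at 355 nm; 0% = enzyme without compound and 100% = no enzyme blank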
Numbers without * were called inactive; nt = not tested or not shown. Hits are enriched below; roughly 1.2% of the tested compounds scored in any of these assays.

SMILES | Furin inh | Thrombin inh | FXIIa inh | PERK inhibitor | hK5 inh | FXIa inh 1536
COc1ccccc1NC(=O)c1sc2ncn(Cc3cccc(C)c3)c(=O)c2c1C | -6 | 100* | 6 | 1 | 44* | 7
Cc1ccc2c(c1)[nH]c1c(=O)n(CCC3=CCCCC3)cnc12 | -5 | 64* | 5 | 2 | 19 | -3
CCOC(=O)COc1ccc2nsnc2c1Cl | -19 | 4 | -8 | 0 | 102* | -5
CCn1c(SCC(=O)NCc2cccs2)nnc1-c1cccs1 | 1 | -5 | -6 | -1 | 8 | -2
C=CCN1C(=O)/C(=C\c2ccco2)C(C(=O)OC)=C1C | 15 | 11 | 14 | -1 | -10 | 16
COC(=O)c1ccc(C(=O)OC)c(NC(=O)CSCC(=O)O)c1 | -1 | -4 | 7 | 3.1* | 3 | 12
CCN(CC)c1ccc2cc(S(=O)(=O)c3ccc(C)cc3)c(=O)oc2c1 | 9 | 1 | 11 | 0 | -19 | 8
Cc1c(NC(=O)COC(=O)c2ccc(F)c(S(=O)(=O)N3CCOCC3)c2)c(=O)n(-c2ccccc2)n1C | -25 | -6 | 6 | 0 | 2 | -3
Cc1ccc(O)c(CO)n1 | -16 | -3 | 9 | 1 | 0 | 3
COc1ccc(S(=O)(=O)CCc2nnc(NC(=O)c3cccs3)s2)cc1 | -15 | 77* | 22 | 1 | 1 | 0
Cc1ccc(-c2nn(C)c(=O)c3ccccc23)cc1CN1CCCCC1 | -16 | -3 | 6 | -1 | -1 | 2
Cc1ccc(O)c(C(=O)c2cc(C#N)c3nc4ccccc4n3c2)c1 | -25 | 7 | 7 | 0 | -17 | -1
Nc1nnc(CSCc2ccc(Cl)cc2)s1 | -10 | 0 | 14 | 0 | -10 | 6
CS/C(=C/[N+](=O)[O-])Nc1cccc2c1C(C)CC2(C)C (stereo not given) | 6 | -5 | 1 | 0 | -3 | -4
